Values after ≈ are worked out from the molar mass of the structure shown.
How the values were obtained:
HEK293 = assay: Cytotoxicity against HEK293 cells assessed as reduction in cell viability at 64 ug/ml incubated for 24 hrs by resazurin dye based fluorescence analysis; format: toxicity; settings: human, hek293, 24 h, dose 64 µg/ml
In short: (§1)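 HEK-293 or HepG2 cells grown in DMEM with 10% FBS and 1% penicillin/streptomycin at 37 °C, 5% CO2. Positive control was 1% Triton X-100. Viability read by resazurin (2 mM stock) added for 24 h, measuring resorufin fluorescence.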

HepG2 = assay: Cytotoxicity against human HepG2 cells assessed as reduction in cell viability at 64 ug/ml incubated for 24 hrs by resazurin dye based fluorescence analysis; format: toxicity; settings: hepg2, 24 h, dose 64 µg/ml; in short: as §1
[1] = biological target: T1, Metallothiol transferase FosB (Staphylococcus aureus, UniProt Q5HDM4); assay: Inhibition of Staphylococcus aureus FosB using L-cysteine as substrate assessed as inhibition constant for initial binding event by absorbance based DTNB assay
Staphylococcus aureus [2] = assay: Antibacterial activity against Staphylococcus aureus JE2 harboring […] assessed as fosfomycin MIC at 128 ug/ml incubated overnight by double dilution method; format: functional; settings: dose 128 µg/ml
In short: (§2)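 S. aureus JE2 grown overnight at 37 °C on Mueller–Hinton agar; colonies suspended in MH broth to OD600 ~0.5, diluted 1:1000 and added to serial twofold dilutions of compound (water stocks 10 mg/mL). Incubated overnight at 37 °C; MIC read visually as the well with no growth. Sterile and growth control wells included. For combinations, fosfomycin diluted along one plate axis and inhibitor along the other, before the inoculum was added.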

Staphylococcus aureus [3] = assay: Antibacterial activity against Staphylococcus aureus JE2 harboring […] assessed as reduction in bacterial growth incubated overnight by double dilution method; format: functional; in short: as §2
Staphylococcus aureus [4] = assay: Antibacterial activity against Staphylococcus aureus JE2 harboring […] assessed as reduction in bacterial growth incubated overnight in presence of fosfomycin by double dilution method; format: functional; in short: as §2
[5] = biological target: T1, Metallothiol transferase FosB; assay: Competitive inhibition of Staphylococcus aureus FosB using L-cysteine as substrate assessed as inhibition constant for initial binding event by absorbance based DTNB assay
Staphylococcus aureus [6] = assay: Antibacterial activity against Staphylococcus aureus lacking FosB; format: functional
Staphylococcus aureus [7] = assay: Antibacterial activity against Staphylococcus aureus harboring FosB; format: functional; in short: as §2
[8] = biological target: T1, Metallothiol transferase FosB; assay: Parabolic competitive inhibition of Staphylococcus aureus FosB using L-cysteine as substrate assessed as inhibition constant for initial binding event by absorbance based DTNB assay
In short: (§3)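 FosB from S. aureus, steady-state Michaelis–Menten kinetics with L-cysteine as the thiol co-substrate (instead of BSH) and varied fosfomycin. Rates read by absorbance-based DTNB assay at several fixed inhibitor concentrations. Initial velocities globally fit to a parabolic competitive model (two inhibitor molecules bind). Ki1 is the first binding event, Ki2 the second.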

[9] = biological target: T1, Metallothiol transferase FosB; assay: Parabolic competitive inhibition of Staphylococcus aureus FosB using L-cysteine as substrate assessed as inhibition constant for second binding event by absorbance based DTNB assay; in short: as §3

T1 sequence (Q5HDM4 whole entry): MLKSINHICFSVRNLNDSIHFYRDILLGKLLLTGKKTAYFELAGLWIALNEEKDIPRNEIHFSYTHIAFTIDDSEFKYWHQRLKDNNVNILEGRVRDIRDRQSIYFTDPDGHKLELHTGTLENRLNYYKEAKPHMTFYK

SMILES: O=C(O)CCP(=O)(O)O
- Activity (HEK293): Non-Toxic
- Activity (HepG2): Non-Toxic

SMILES: O=P(O)(O)CCP(=O)(O)O
- Activity (HEK293): Non-Toxic
- Activity (HepG2): Non-Toxic

SMILES: CC(C)[C@H](O)P(=O)(O)O
- Ki [1]: 3580 µM
- MIC (Staphylococcus aureus [2]): 8 µg/mL
- Activity (HEK293): Non-Toxic
- Activity (HepG2): Non-Toxic
- MIC (Staphylococcus aureus [3]): > 128 µg/mL
- MIC (Staphylococcus aureus [4]): > 128 µg/mL

SMILES: C[C@H](CO)P(=O)(O)O
- Ki [1]: 5290 µM
- MIC (Staphylococcus aureus [2]): 8 µg/mL
- Activity (HEK293): Non-Toxic
- Activity (HepG2): Non-Toxic
- MIC (Staphylococcus aureus [3]): > 128 µg/mL
- MIC (Staphylococcus aureus [4]): > 128 µg/mL

SMILES: CC[C@@H](O)P(=O)(O)O
- Ki [1]: 1570 µM
- MIC (Staphylococcus aureus [2]): 8 µg/mL
- Activity (HEK293): Non-Toxic
- Activity (HepG2): Non-Toxic
- MIC (Staphylococcus aureus [4]): > 128 µg/mL

SMILES: C[C@@H](C(=O)O)P(=O)(O)O
- MIC (Staphylococcus aureus [2]): 8 µg/mL
- Activity (HEK293): Non-Toxic
- Ki [5]: 430 µM
- Activity (HepG2): Non-Toxic
- MIC (Staphylococcus aureus [3]): > 128 µg/mL
- MIC (Staphylococcus aureus [4]): > 128 µg/mL

SMILES: C[C@@H]1O[C@@H]1P(=O)(O)O [FOSFOMYCIN]
- Activity (HEK293): Non-Toxic
- MIC (Staphylococcus aureus [6]): 0.5 µg/mL (≈ 3.62 µM)
- Activity (HepG2): Non-Toxic
- MIC (Staphylococcus aureus [7]): 64 µg/mL (≈ 464 µM)
- MIC (Staphylococcus aureus [3]): > 128 µg/mL

SMILES: O=C(O)CP(=O)(O)O [FOSFONET]
- MIC (Staphylococcus aureus [2]): 8 µg/mL
- Ki [8]: 900 µM
- Activity (HEK293): Non-Toxic
- Activity (HepG2): Non-Toxic
- Ki [9]: 210 µM
- MIC (Staphylococcus aureus [3]): > 128 µg/mL
- MIC (Staphylococcus aureus [4]): > 128 µg/mL

SMILES: CC(C(=O)O)C(=O)O [METHYLMALONIC ACID]
- Activity (HEK293): Non-Toxic
- Activity (HepG2): Non-Toxic

— ChEMBL document CHEMBL5346942, “Identification and analysis of small molecule inhibitors of FosB from Staphylococcus aureus” (RSC Med Chem, 2023)
